# Source: ChEMBL document CHEMBL1123180, “Improved glucose tolerance in rats treated with oxazolidinediones” (1986)
# The source made the active and inactive calls. No cut-off for these calls is given here.
# Tested on: Rattus norvegicus
# Experiment: Compound was tested for the ability to lower blood sugar level at the dose of 0.63 mg/kg in fasted rats, by using glucose tolerance test(GTT)
# Format: functional
# Details: not given
# Procedure, shortened: (§1)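 Male albino rats, groups of five or six, fasted 18–24 h. Glucose 1 g/kg given ip; test drug (0.1 to 100 mg/kg) or water (controls) given orally. Tail-vein blood sampled over 0–3 h; glucose (mg/100 mL) measured by Autoanalyser ferricyanide method. Value is percent lowering of blood glucose vs controls at 0.5 h; a lowering of ≥9% is needed for P = 0.05.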
row,Compound,Blood sugar lowering
1,COc1cccc(Cl)c1C1OC(=O)NC1=O (stereo not given),11%

# Tested on: Rattus norvegicus
# Experiment: Ability to lower blood sugar level at the dose of 2.5 mg/kg in fasted rats, by using glucose tolerance test(GTT)
# Format: functional
# Details: not given
# Procedure, shortened: as §1
row,Compound,Blood sugar lowering
1,COc1ccc(F)cc1C1OC(=O)NC1=O (stereo not given),15%
2,C=CCOc1cccc(Cl)c1C1OC(=O)NC1=O (stereo not given),17%
3,COc1ccc(C)cc1C1OC(=O)NC1=O (stereo not given),10%

# Same assay, conditions: 2.5 mg/kg
row,Compound,Blood sugar lowering
1,"COc1ccc(Cl)cc1C1OC(=O)NC1=O (single isomer, unassigned; (+))",12%
2,"COc1ccc(Cl)cc1C1OC(=O)NC1=O (single isomer, unassigned; (-))",26%

# Tested on: Rattus norvegicus
# Experiment: Compound was tested for the ability to lower blood sugar level at the dose of 25 mg/kg in fasted rats, by using glucose tolerance test(GTT)
# Format: functional
# Details: not given
# Procedure, shortened: as §1
row,Compound,Blood sugar lowering
1,COc1ccc([N+](=O)[O-])cc1C1OC(=O)NC1=O (stereo not given),17%

# Tested on: Rattus norvegicus
# Experiment: Compound was tested for the ability to lower blood sugar level at the dose of 1 mg/kg in fasted rats, by using glucose tolerance test(GTT)
# Format: functional
# Details: not given
# Procedure, shortened: as §1
row,Compound,Blood sugar lowering
1,COc1cccc(F)c1C1OC(=O)NC1=O (stereo not given),11%
2,COc1ccc(Cl)cc1C1OC(=O)NC1=O (stereo not given),12%

# Tested on: Rattus norvegicus
# Experiment: Ability to lower blood sugar level at the dose of 100 mg/kg in fasted rats, by using glucose tolerance test(GTT); NA=Inactive
# Format: functional, organism-based
# Parameters: dose 100 mg/kg
# Details: not given
# Procedure, shortened: as §1
row,Compound,Blood sugar lowering
1,O=C1NC(=O)C(c2ccccc2)N1 (stereo not given),inactive
2,CCC1(c2ccccc2)OC(=O)NC1=O (stereo not given),inactive
3,Nc1ccc(C2OC(=O)NC2=O)cc1 (stereo not given),inactive
4,CN1C(=O)OC(c2ccccc2)C1=O (stereo not given),inactive
5,CNC(=O)Nc1ccccc1C1OC(=O)NC1=O (stereo not given),inactive

# Tested on: Rattus norvegicus
# Experiment: Ability to lower blood sugar level at the dose of 25 mg/kg in fasted rats, by using glucose tolerance test(GTT)
# Format: functional
# Details: not given
# Procedure, shortened: as §1
row,Compound,Blood sugar lowering
1,Cc1ccc(F)cc1C1OC(=O)NC1=O (stereo not given),19%
2,COc1ccc(C#N)cc1C1OC(=O)NC1=O (stereo not given),19%
3,CCSc1cccc(F)c1C1OC(=O)NC1=O (stereo not given),17%
4,COc1ccc(C2OC(=O)NC2=O)c(OC)c1 (stereo not given),10%
5,O=C1NC(=O)C(c2ccccc2[N+](=O)[O-])O1 (stereo not given),11%
6,O=C1NC(=O)C(c2c(F)cccc2F)O1 (stereo not given),25%
7,Cl.Nc1ccccc1C1OC(=O)NC1=O (stereo not given),15%
8,CC(C)Oc1cccc(F)c1C1OC(=O)NC1=O (stereo not given),15%
9,O=C1NC(=O)C(c2c(Cl)cccc2Cl)O1 (stereo not given),21%
10,O=C1NC(=O)C(Cc2ccccc2)O1 (stereo not given),9%
11,CCc1ccc(OC)c(C2OC(=O)NC2=O)c1 (stereo not given),10%
12,CSc1cccc(F)c1C1OC(=O)NC1=O (stereo not given),18%
13,CSc1cccc(Cl)c1C1OC(=O)NC1=O (stereo not given),21%

# Tested on: Rattus norvegicus
# Experiment: Compound was tested for the ability to lower blood sugar level at the dose of 10 mg/kg in fasted rats, by using glucose tolerance test(GTT); NA=Inactive
# Format: functional, organism-based
# Parameters: dose 10 mg/kg
# Details: not given
# Procedure, shortened: as §1
row,Compound,Blood sugar lowering
1,C/C=C/Oc1cccc(Cl)c1C1OC(=O)NC1=O (stereo not given),inactive
2,COc1ccc(S(N)(=O)=O)cc1C1OC(=O)NC1=O (stereo not given),inactive

# Tested on: Rattus norvegicus
# Experiment: Ability to lower blood sugar level at the dose of 10 mg/kg in fasted rats, by using glucose tolerance test(GTT)
# Format: functional
# Details: not given
# Procedure, shortened: as §1
row,Compound,Blood sugar lowering
1,COc1c(C)cc(Cl)cc1C1OC(=O)NC1=O (stereo not given),17%
2,O=C1NC(=O)C(c2cccc(C(F)(F)F)c2)O1 (stereo not given),17%
3,O=C1NC(=O)C(c2ccccc2)O1 (stereo not given) [PEMOLINE DIONE],13%
4,COc1ccc(Cl)c(C)c1C1OC(=O)NC1=O (stereo not given),12%
5,Cc1cccc(C)c1C1OC(=O)NC1=O (stereo not given),13%
6,Cc1ccccc1C1OC(=O)NC1=O (stereo not given),14%
7,COc1c(Cl)cc(F)cc1C1OC(=O)NC1=O (stereo not given),15%
8,COc1cccc(OC)c1C1OC(=O)NC1=O (stereo not given),12%
9,COc1c(F)cc(C)cc1C1OC(=O)NC1=O (stereo not given),17%
10,COc1ccc(C)cc1C1OC(=O)NC1=O (stereo not given),21%
11,O=C1NC(=O)C(c2ccccc2Cl)O1 (stereo not given),11%
12,O=C1NC(=O)C(c2c(F)cccc2Cl)O1 (stereo not given),12%
13,O=C1NC(=O)C(c2ccccc2C(F)(F)F)O1 (stereo not given),11%
14,O=C1NC(=O)C(c2cccc(F)c2)O1 (stereo not given),10%
15,COc1cccc(C)c1C1OC(=O)NC1=O (stereo not given),10%

# Tested on: Rattus norvegicus
# Experiment: Compound was tested for the ability to lower blood sugar level at the dose of 50 mg/kg in fasted rats, by using glucose tolerance test(GTT)
# Format: functional
# Details: not given
# Procedure, shortened: as §1
row,Compound,Blood sugar lowering
1,COc1cccc(C2OC(=O)NC2=O)c1OC (stereo not given),12%
2,O=C1NC(=O)C(c2ccc(Cl)cc2)O1 (stereo not given),12%

# Tested on: Rattus norvegicus
# Experiment: Compound was tested for the ability to lower blood sugar level at the dose of 25 mg/kg in rats, by using glucose tolerance test(GTT)
# Format: functional
# Details: not given
# Procedure, shortened: as §1
row,Compound,Blood sugar lowering
1,O=C1NC(=O)C(c2ccccc2)O1 (stereo not given) [PEMOLINE DIONE],26%

# Tested on: Rattus norvegicus
# Experiment: Compound was tested for the ability to lower blood sugar level at the dose of 25 mg/kg in fasted rats, by using glucose tolerance test(GTT); NA=Inactive
# Format: functional, organism-based
# Parameters: dose 25 mg/kg
# Details: not given
# Procedure, shortened: as §1
row,Compound,Blood sugar lowering
1,O=C1NC(=O)C(c2ccccc2)S1 (stereo not given),inactive

# Tested on: Rattus norvegicus
# Experiment: Compound was tested for the ability to lower blood sugar level at the dose of 100 mg/kg in fasted rats, by using glucose tolerance test(GTT)
# Format: functional
# Details: not given
# Procedure, shortened: as §1
row,Compound,Blood sugar lowering
1,O=C1NC(=O)C(c2ccccc2)S1 (stereo not given),34%

# Tested on: Rattus norvegicus
# Experiment: Ability to lower blood sugar level at the dose of 100 mg/kg in fasted rats, by using glucose tolerance test(GTT)
# Format: functional
# Details: not given
# Procedure, shortened: as §1
row,Compound,Blood sugar lowering
1,O=C1NC(=O)C(c2ccccc2)O1 (stereo not given) [PEMOLINE DIONE],35%
